Here are results for 24 molecules from ChEMBL document CHEMBL2434935, “Design, syntheses, and characterization of pharmacophore based chemokine receptor CCR5 antagonists as anti prostate cancer agents” (Eur J Med Chem, 2013).

Data set [1] is described as follows: (§1) Antiproliferative activity against human M12 cells after 72 hrs by WST-1 assay. As to conditions: M12, 72 h, read-out: ED50 (the source's name). Type of data set: functional. The gist of the method:
(§2)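 PC-3 cells kept in serum-free RPMI with L-glutamine, ITS and gentamicin plus 10% FBS. M12 cells got 5% FBS, then after 24 h serum-free medium with 0.01% EGF. Cells plated at 1000/well; after 24 h, drugs added at various concentrations in PBS (controls PBS) for 72 h. Medium then replaced with serum-free medium:WST-1 9:1, absorbance read after 3 h. Non-linear regression fit; mean ± S.E.M., ≥3 experiments in triplicate.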

Another data set relates to M12. The description is as §1. Type of data set: functional. The procedure, abridged:
as §2

For the next data set, the system named is PC-3. Briefly: Antiproliferative activity against human PC3 cells after 72 hrs by WST-1 assay. In kind it is functional. As to conditions: for EC50: PC-3, 72 h, read-out: ED50 (the source's name). The gist of the method: as §2
For orientation: Tetrazolium dyes change colour on reduction, which living cells bring about.

Data set [2] in a line: Cytotoxicity against mouse NIH/3T3 cells after 48 hrs by neutral red dye uptake assay. In kind it is cell-based, NIH3T3. As to conditions: read-out: TC50. The procedure, abridged: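 NIH-3T3 mouse embryonic fibroblasts grown in medium with 10% newborn calf serum and 1% penicillin:streptomycin. Compounds at various concentrations in DMEM dilution medium for 48 h. After HBSS wash, neutral red 25 µg/mL in DMEM/5% NBCS for 3 ± 0.1 h. Dye extracted with 50% ethanol/1% acetic acid, shaken 20 min, absorbance 540 nm. TC50 by non-linear regression.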

In data set [3] the target is T1, C-C chemokine receptor type 5 (Homo sapiens, UniProt P51681). Briefly: Agonist activity at CCR5 (unknown origin) expressed in MOLT4 cells transfected with Gqi5 assessed as induction of calcium ion mobilization after 15 mins by microplate reader method. As to conditions: MOLT-4. Type of data set: functional, cell-based. The procedure, abridged:
(§3)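 CCR5-MOLT-4 cells transfected with Gqi5 (Lipofectamine 2000), kept in RPMI 1640/10% FBS with penicillin, streptomycin and 1 mg/mL G418 at 37 °C, 5% CO2. At 48 h post-transfection the cells were resuspended in 50:1 HBSS:HEPES buffer and loaded with Fluo4-AM plus probenecid for 45 min. Ligands were added at varying concentrations for 15 min, then RANTES or buffer was added at 16 s. Fluorescence was read at 494/516 nm for 120 s.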
Target sequence in this assay (P51681 whole entry, looked up): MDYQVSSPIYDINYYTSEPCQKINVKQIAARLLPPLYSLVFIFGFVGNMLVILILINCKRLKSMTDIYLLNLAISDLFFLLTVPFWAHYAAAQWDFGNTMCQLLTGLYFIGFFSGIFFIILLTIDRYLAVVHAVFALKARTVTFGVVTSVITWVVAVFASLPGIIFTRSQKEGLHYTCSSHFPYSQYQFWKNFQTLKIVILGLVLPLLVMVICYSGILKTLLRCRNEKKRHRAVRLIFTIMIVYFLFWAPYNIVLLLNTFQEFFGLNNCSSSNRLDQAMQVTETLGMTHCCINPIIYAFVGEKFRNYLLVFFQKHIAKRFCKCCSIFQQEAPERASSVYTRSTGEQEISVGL

Data set [4] has as its target T1, C-C chemokine receptor type 5. Briefly: Antagonist activity at CCR5 (unknown origin) expressed in MOLT4 cells transfected with Gqi5 assessed as inhibition of RANTES-induced calcium ion mobilization after 15 mins by microplate reader method. In kind it is functional, cell-based, MOLT-4. To be noted: for inhibition: MOLT-4. The gist of the method: as §3

What is called IC50 is the concentration that inhibits the measured activity by half.

Calls of active or inactive are those of the source. The calls are words filed in the database; no cut-off is given here. A value given as a limit tells only on which side of the number the result lay.

As to `CCOc1ccc(C2CCN(Cc3ccc(N(CC)CC)cc3)CC2)cc1NC(=O)c1cnccn1`, the EC50 in data set [1] stood at 18.7 µM; in the data set with PC-3, 77 µM. In addition, the Activity entry in the data set with M12 and in the data set on PC-3 was “Dose-dependent effect” in each case. The CC50 at 48 h in data set [2] turned out to be 46.9 µM. Also, in data set [3], the outcome was inactive. Also, the concentration for half-maximal inhibition (IC50) in data set [4] is 51.8 µM. In addition, the inhibition entry in data set [4] is “Dose-dependent effect”.
Turning to `CC(C)Oc1ccc(C2CCN(Cc3ccc(N)cc3)CC2)cc1NC(=O)c1cnccn1`, the result in data set [3] was inactive. Besides, in data set [4], the IC50 was 77.8 µM and the inhibition entry is “Dose-dependent effect”.
The corresponding values for `CCOc1ccc(C2CCN(Cc3ccc(NC(C)=O)cc3)CC2)cc1NC(=O)c1ccccc1` are “inactive”, 115 µM and “Dose-dependent effect”.
Consider `CC(=O)Nc1ccc(CN2CCC(c3ccc(OC(C)C)c(NC(=O)c4ccccc4)c3)CC2)cc1`, for which the outcome in data set [3] was inactive. In data set [4], the IC50 was determined as 92.2 µM and the inhibition entry was “Dose-dependent effect”.
Regarding `CCOc1ccc(C2CCN(Cc3ccc([N+](=O)[O-])cc3)CC2)cc1NC(=O)c1cnccn1`, the Activity result in the data set on M12 is “Dose-dependent effect”. Further, in the data set on PC-3, the Activity result was “Dose-dependent effect” and the EC50 was 109 µM. Besides, the CC50 at 48 h in data set [2] is more than 100 µM. Further, the outcome in data set [3] was inactive. Besides, in data set [4], the IC50 is 61 µM and the inhibition result was “Dose-dependent effect”.
Turning to `CCN(CC)c1ccc(CN2CCC(c3ccc(OC(C)C)c(NC(=O)c4cnccn4)c3)CC2)cc1`, the outcome in data set [3] was inactive. For the same molecule, in data set [4], the IC50 was 61 µM and the inhibition entry is “Dose-dependent effect”.
On to `CCOc1ccc(C2CCN(Cc3ccc(N(CC)CC)cc3)CC2)cc1NC(=O)c1ccccc1`, for which the EC50 in data set [1] is 15.9 µM. Also, the Activity result in the data set on M12 is “Dose-dependent effect”. Further, in the data set on PC-3, the Activity entry is “Dose-dependent effect” and the EC50 was determined as 86.6 µM. Also, the CC50 at 48 h in data set [2] came to 49.5 µM. In data set [3], the outcome was inactive. In data set [4], the IC50 was 64 µM and the inhibition result is “Dose-dependent effect”.
With `COc1ccc(C2CCN(Cc3ccc([N+](=O)[O-])cc3)CC2)cc1NC(=O)c1cnccn1`, in data set [3], the outcome was inactive. For the same molecule, in data set [4], the IC50 was 73 µM and the inhibition entry is “Dose-dependent effect”.
Consider `CCOc1ccc(C2CCN(Cc3ccc(NC(C)=O)cc3)CC2)cc1NC(=O)c1cnccn1`, for which the EC50 in data set [1] worked out at 58 µM. In addition, the Activity result with M12 was “Dose-dependent effect”. Also, in the data set with PC-3, the Activity result was “Dose-dependent effect” and the EC50 was found to be 50 µM. The CC50 at 48 h in data set [2] is more than 100 µM. Further, in data set [3], the outcome was inactive. Moreover, in data set [4], the concentration for half-maximal inhibition (IC50) was 47 µM and the inhibition entry was “Dose-dependent effect”.
In the case of `COc1ccc(C2CCN(Cc3ccc(NC(C)=O)cc3)CC2)cc1NC(=O)c1cnccn1`, in data set [3], the outcome was inactive. Besides, in data set [4], the concentration for half-maximal inhibition (IC50) stood at 59 µM and the inhibition entry was “Dose-dependent effect”.
The corresponding values for `CC(C)Oc1ccc(C2CCN(Cc3ccc([N+](=O)[O-])cc3)CC2)cc1NC(=O)c1cnccn1` are “inactive”, 65.7 µM and “Dose-dependent effect”.
The matching figures for `CCN(CC)c1ccc(CN2CCC(c3ccc(OC)c(NC(=O)c4cnccn4)c3)CC2)cc1`: “inactive”, 56 µM and “Dose-dependent effect”.
The matching figures for `CCN(CC)c1ccc(CN2CCC(c3ccc(OC(C)C)c(NC(=O)c4ccccc4)c3)CC2)cc1`: “inactive”, 138 µM and “Dose-dependent effect”.
Consider `COc1ccc(C2CCN(Cc3ccc(N)cc3)CC2)cc1NC(=O)c1ccccc1`, for which the outcome in data set [3] was inactive. For the same molecule, in data set [4], the IC50 is 77 µM and the inhibition entry is “Dose-dependent effect”.
The corresponding values for `CC(C)Oc1ccc(C2CCN(Cc3ccc([N+](=O)[O-])cc3)CC2)cc1NC(=O)c1ccccc1` are “inactive”, 45 µM and “Dose-dependent effect”.
The corresponding values for `CCOc1ccc(C2CCN(Cc3ccc(N)cc3)CC2)cc1NC(=O)c1cnccn1` are “inactive”, 43.5 µM and “Dose-dependent effect”.
`COc1ccc(C2CCN(Cc3ccc(N)cc3)CC2)cc1NC(=O)c1cnccn1`: the EC50 in data set [1] came to 73.7 µM. Moreover, the Activity result in the data set with M12 was “Dose-dependent effect”. Also, in the data set on PC-3, the Activity entry was “Dose-dependent effect” and the EC50 came out at 72.3 µM. For the same molecule, the CC50 at 48 h in data set [2] is more than 100 µM. For the same molecule, the result in data set [3] was inactive. Besides, in data set [4], the IC50 was found to be 38.8 µM and the inhibition entry is “Dose-dependent effect”.
As to `CC(C)Oc1ccc(C2CCN(Cc3ccc(N)cc3)CC2)cc1NC(=O)c1ccccc1`, the result in data set [3] was inactive. In data set [4], the IC50 was 66.2 µM and the inhibition entry was “Dose-dependent effect”.
The matching figures for `COc1ccc(C2CCN(Cc3ccc([N+](=O)[O-])cc3)CC2)cc1NC(=O)c1ccccc1`: “inactive”, 28.7 µM and “Dose-dependent effect”.
The matching figures for `CCOc1ccc(C2CCN(Cc3ccc([N+](=O)[O-])cc3)CC2)cc1NC(=O)c1ccccc1`: “inactive”, 28 µM and “Dose-dependent effect”.
Consider `CCOc1ccc(C2CCN(Cc3ccc(N)cc3)CC2)cc1NC(=O)c1ccccc1`, for which the outcome in data set [3] was inactive. For the same molecule, in data set [4], the half-inhibitory concentration (IC50) turned out to be 63 µM and the inhibition result is “Dose-dependent effect”.
The corresponding values for `CC(=O)Nc1ccc(CN2CCC(c3ccc(OC(C)C)c(NC(=O)c4cnccn4)c3)CC2)cc1` are “inactive”, 88.1 µM and “Dose-dependent effect”.
In the case of `COc1ccc(C2CCN(Cc3ccc(NC(C)=O)cc3)CC2)cc1NC(=O)c1ccccc1`, the EC50 in data set [1] came out at 79.9 µM. Also, in the data set on M12, the Activity result was “Dose-dependent effect”. Further, in the data set with PC-3, the Activity result was “Dose-dependent effect” and the EC50 is 60 µM. Moreover, the CC50 at 48 h in data set [2] was 92.2 µM. Besides, the outcome in data set [3] was inactive. For the same molecule, in data set [4], the IC50 stood at 70.8 µM and the inhibition entry was “Dose-dependent effect”.
For the molecule `CCN(CC)c1ccc(CN2CCC(c3ccc(OC)c(NC(=O)c4ccccc4)c3)CC2)cc1`, the result in data set [3] was inactive. Also, in data set [4], the 50% inhibitory concentration (IC50) was 90 µM and the inhibition entry was “Dose-dependent effect”.
